Data published in ChEMBL document CHEMBL5724801, “EUbOPEN Chemogenomics Library - Multiplex” (2024).
Several values for one entry are separate records, joined by “and”; a condition that tells them apart may be missing. Identical values can stand only once.

Tested on: U2OS
Assay: Multiplex assay against U2OS
Type: toxicity, cell-based
Conditions: human
Method in brief: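 Hoechst33342, BioTracker Green Microtubule Cytoskeleton Dye, MitoTracker Red and Annexin V Alexa Fluor 680 were added to live cells at seeding, and imaging on a CQ1 microscope at 37°C and 5% CO2 followed compound addition. Gating by CellPathfinder machine learning separated cells into Hoechst high-intensity objects or normal cells, then normal cells into healthy, pyknosed or fragmented nuclei, then pyknosed cells into mitotic or apoptotic. Per cents of healthy-nucleus cells are reported for the tubulin, mitochondrial-mass and membrane-permeability phenotypes.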

[1] = 12 h, 1 µM, compound concentration 1 uM
[2] = 12 h, 10 µM, compound concentration 10 uM
[3] = 24 h, 1 µM, compound concentration 1 uM
[4] = 24 h, 10 µM, compound concentration 10 uM
[5] = 48 h, 1 µM, compound concentration 1 uM
[6] = 48 h, 10 µM, compound concentration 10 uM

CC(=O)NCCc1c(Cc2ccccc2)[nH]c2ccccc12 [LUZINDOLE]
Population Apoptotic (%) [1]: 72% and 100% | Population Fragmented Nuclei (%) [1]: 25% and 19% | Population Healthy Nuclei (%) [1]: 65% and 77% | Population Hoechst High Intensity Objects (%) [1]: 3% and 2% | Population Membrane Permeable-Phenotype (%) [1]: 3% and 6% | Population Mitochondria Different-Phenotype (%) [1]: 4% and 2% | Population Normal (%) [1]: 96% and 97% | Population Pyknosed Nuclei (%) [1]: 9% and 3% | Population Tubulin-Different-Phenotype (%) [1]: 1% and 2% | Total Cell Count [1]: 233 and 134 | Population Apoptotic (%) [2]: 81% and 76% | Population Fragmented Nuclei (%) [2]: 26% and 13% | Population Healthy Nuclei (%) [2]: 65% and 78% | Population Hoechst High Intensity Objects (%) [2]: 2% and 1% | Population Membrane Permeable-Phenotype (%) [2]: 8% and 5% | Population Mitochondria Different-Phenotype (%) [2]: 3% and 2% | Population Mitotic Cells (%) [2]: 18% and 23% | Population Normal (%) [2]: 97% and 98% | Population Pyknosed Nuclei (%) [2]: 7% | Population Tubulin-Different-Phenotype (%) [2]: 4% and 3% | Total Cell Count [2]: 291 and 179 | Population Apoptotic (%) [3]: 90% and 88% | Population Fragmented Nuclei (%) [3]: 19% and 18% | Population Healthy Nuclei (%) [3]: 68% and 70% | Population Hoechst High Intensity Objects (%) [3]: 4% and 0% | Population Membrane Permeable-Phenotype (%) [3]: 2% and 5% | Population Mitochondria Different-Phenotype (%) [3]: 3% and 1% | Population Mitotic Cells (%) [3]: 10% and 11% | Population Normal (%) [3]: 95% and 99% | Population Pyknosed Nuclei (%) [3]: 12% and 10% | Population Tubulin-Different-Phenotype (%) [3]: 3% and 4% | Total Cell Count [3]: 260 and 156 | Population Apoptotic (%) [4]: 88% and 85% | Population Fragmented Nuclei (%) [4]: 25% and 11% | Population Healthy Nuclei (%) [4]: 66% and 80% | Population Hoechst High Intensity Objects (%) [4]: 2% and 0% | Population Membrane Permeable-Phenotype (%) [4]: 6% | Population Mitochondria Different-Phenotype (%) [4]: 3% and 1% | Population Mitotic Cells (%) [4]: 12% and 15% | Population Normal (%) [4]: 97% and 99% | Population Pyknosed Nuclei (%) [4]: 7% and 8% | Population Tubulin-Different-Phenotype (%) [4]: 4% and 3% | Total Cell Count [4]: 342 and 236 | Population Apoptotic (%) [5]: 91% and 80% | Population Fragmented Nuclei (%) [5]: 16% and 11% | Population Healthy Nuclei (%) [5]: 74% and 77% | Population Hoechst High Intensity Objects (%) [5]: 2% and 1% | Population Membrane Permeable-Phenotype (%) [5]: 3% and 8% | Population Mitochondria Different-Phenotype (%) [5]: 2% and 1% | Population Mitotic Cells (%) [5]: 8% and 20% | Population Normal (%) [5]: 97% and 98% | Population Pyknosed Nuclei (%) [5]: 9% and 11% | Population Tubulin-Different-Phenotype (%) [5]: 2% and 4% | Total Cell Count [5]: 395 and 217 | Population Apoptotic (%) [6]: 89% and 100% | Population Fragmented Nuclei (%) [6]: 21% and 11% | Population Healthy Nuclei (%) [6]: 69% and 82% | Population Hoechst High Intensity Objects (%) [6]: 2% and 1% | Population Membrane Permeable-Phenotype (%) [6]: 6% and 5% | Population Mitochondria Different-Phenotype (%) [6]: 3% and 2% | Population Mitotic Cells (%) [6]: 10% and 0% | Population Normal (%) [6]: 97% and 98% | Population Pyknosed Nuclei (%) [6]: 8% and 5% | Population Tubulin-Different-Phenotype (%) [6]: 3% | Total Cell Count [6]: 446 and 354

N[C@@]1(C(=O)O)CO[C@H]2[C@H](C(=O)O)[C@H]21 [LY-379268]
Population Apoptotic (%) [1]: 85% and 100% | Population Fragmented Nuclei (%) [1]: 20% and 17% | Population Healthy Nuclei (%) [1]: 76% and 79% | Population Hoechst High Intensity Objects (%) [1]: 0% | Population Membrane Permeable-Phenotype (%) [1]: 2% and 8% | Population Mitochondria Different-Phenotype (%) [1]: 1% and 2% | Population Mitotic Cells (%) [1]: 14% and 0% | Population Normal (%) [1]: 99% | Population Pyknosed Nuclei (%) [1]: 3% and 2% | Population Tubulin-Different-Phenotype (%) [1]: 1% and 3% | Total Cell Count [1]: 211 and 108 | Population Apoptotic (%) [2]: 63% and 80% | Population Fragmented Nuclei (%) [2]: 30% and 19% | Population Healthy Nuclei (%) [2]: 61% and 77% | Population Hoechst High Intensity Objects (%) [2]: 0% and 1% | Population Membrane Permeable-Phenotype (%) [2]: 8% and 4% | Population Mitochondria Different-Phenotype (%) [2]: 2% and 1% | Population Mitotic Cells (%) [2]: 36% and 20% | Population Normal (%) [2]: 99% and 98% | Population Pyknosed Nuclei (%) [2]: 7% and 3% | Population Tubulin-Different-Phenotype (%) [2]: 3% and 1% | Total Cell Count [2]: 264 and 143 | Population Apoptotic (%) [3]: 88% and 100% | Population Fragmented Nuclei (%) [3]: 20% and 11% | Population Healthy Nuclei (%) [3]: 71% and 79% | Population Hoechst High Intensity Objects (%) [3]: 1% and 0% | Population Mitochondria Different-Phenotype (%) [3]: 1% and 2% | Population Mitotic Cells (%) [3]: 11% and 0% | Population Normal (%) [3]: 98% and 100% | Population Pyknosed Nuclei (%) [3]: 7% and 9% | Population Tubulin-Different-Phenotype (%) [3]: 1% and 6% | Total Cell Count [3]: 245 and 133 | Population Apoptotic (%) [4]: 81% and 90% | Population Fragmented Nuclei (%) [4]: 25% and 16% | Population Healthy Nuclei (%) [4]: 66% and 77% | Population Hoechst High Intensity Objects (%) [4]: 1% | Population Membrane Permeable-Phenotype (%) [4]: 8% and 4% | Population Mitochondria Different-Phenotype (%) [4]: 1% and 4% | Population Mitotic Cells (%) [4]: 18% and 10% | Population Normal (%) [4]: 98% | Population Pyknosed Nuclei (%) [4]: 7% and 6% | Population Tubulin-Different-Phenotype (%) [4]: 2% and 4% | Total Cell Count [4]: 284 and 165 | Population Apoptotic (%) [5]: 92% and 100% | Population Fragmented Nuclei (%) [5]: 13% and 15% | Population Healthy Nuclei (%) [5]: 79% and 72% | Population Hoechst High Intensity Objects (%) [5]: 1% and 2% | Population Membrane Permeable-Phenotype (%) [5]: 3% and 11% | Population Mitochondria Different-Phenotype (%) [5]: 2% and 5% | Population Mitotic Cells (%) [5]: 7% and 0% | Population Normal (%) [5]: 98% and 97% | Population Pyknosed Nuclei (%) [5]: 7% and 12% | Population Tubulin-Different-Phenotype (%) [5]: 3% and 5% | Total Cell Count [5]: 348 and 178 | Population Apoptotic (%) [6]: 92% and 90% | Population Fragmented Nuclei (%) [6]: 24% and 11% | Population Healthy Nuclei (%) [6]: 68% and 83% | Population Hoechst High Intensity Objects (%) [6]: 2% | Population Membrane Permeable-Phenotype (%) [6]: 9% and 3% | Population Mitochondria Different-Phenotype (%) [6]: 2% | Population Mitotic Cells (%) [6]: 7% and 9% | Population Normal (%) [6]: 97% | Population Pyknosed Nuclei (%) [6]: 7% and 4% | Population Tubulin-Different-Phenotype (%) [6]: 3% | Total Cell Count [6]: 383 and 228
